Source: PubChem
CDK5 inh: CDK5/p35 (human) kinase inhibition | Recombinant CDK5/p35, ADP-Glo luminescence, 60 min | inhibition, % at 10 µM | AID 488839 | Q00535+Q15078 | actives 0.01% (n = 330,000);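 active = highest replicate inhibition of at least 50% and at least 75% of replicates reaching 50%; inconclusive = only one of the two criteria met; inactive = both criteria failed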;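 also: plate controls were DMSO neutral control for no effect and GW8510 at 10 µM for full effect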
SR-BI HDL uptake: mouse SR-BI HDL lipid transfer inhibition. Q61009. ldlA[mSR-BI] CHO cells, DiI-HDL uptake fluorescence, 3 h. inhibition, % at 12.5 µM. actives 0.96% (n = 320,000). AID 488896;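 active = mean replicate inhibition of at least 70% and a set share of replicates each scoring 70 or more; inconclusive = meets just one of the two criteria; inactive = fails both criteria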;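 also: 0% = median of neutral control wells and 100% = median of positive control wells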
Target sequence (Q61009 whole entry, looked up): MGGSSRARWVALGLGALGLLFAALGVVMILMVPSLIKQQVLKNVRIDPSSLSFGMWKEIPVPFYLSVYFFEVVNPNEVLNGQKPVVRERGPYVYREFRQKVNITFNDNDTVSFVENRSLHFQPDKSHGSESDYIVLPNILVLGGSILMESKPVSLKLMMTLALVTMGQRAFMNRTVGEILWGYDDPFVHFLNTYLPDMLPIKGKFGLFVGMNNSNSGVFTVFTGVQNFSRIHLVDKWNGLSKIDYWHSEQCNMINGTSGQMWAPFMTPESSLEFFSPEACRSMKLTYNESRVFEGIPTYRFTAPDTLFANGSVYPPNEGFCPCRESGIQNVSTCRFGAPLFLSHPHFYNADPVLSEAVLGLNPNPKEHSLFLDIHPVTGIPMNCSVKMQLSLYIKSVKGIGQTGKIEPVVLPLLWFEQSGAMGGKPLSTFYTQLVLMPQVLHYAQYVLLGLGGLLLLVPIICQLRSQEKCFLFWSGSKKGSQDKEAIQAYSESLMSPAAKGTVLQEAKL
dFosB activator: enhances mouse delta FosB homodimer DNA binding | P13346 | purified delta FosB, TAMRA-CDK5 oligo fluorescence polarization; percent of positive-control signal above neutral wells | activation, % at 25 µM | actives 0.99% (n = 340,000) | AID 493131;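 active = mean activation above about 17%, with every replicate also reaching it, limit read from the data, passing the limit was not always enough; inconclusive = only one of the two conditions met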
SR-BI uptake up: enhances SR-BI lipid uptake from DiI-HDL; CHO ldlA[mSR-BI] cells, DiI-HDL uptake fluorescence, 3 h; 100 = double the neutral-control signal; activation, % at 12.5 µM; actives 0.096% (n = 320,000); AID 504775;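 active = mean replicate activation of at least 60% and every replicate at or above 60%; inconclusive = mean or all-replicate condition met, but not both; inactive = mean below 60% and not all replicates reaching 60%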;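 also: 0% = median plate neutral-control signal and 100% = twice that signal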
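Test system: SR-BI-overexpressing, LDLR-lacking CHO cells; Medium: Ham's F12 with 0.5% BSA, HEPES 25 mM, pH 7.4; Schedule: 3 h, 37 °C; Technique: bottom-read fluorescence, 550/595 nm.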
An asterisk follows results filed as active; ? = inconclusive; / = no result given. Compounds with a hit are over-represented: about 2% of the library has one in this group of screens.

SMILES	CDK5 inh	SR-BI HDL uptake	dFosB activator	SR-BI uptake up
COC(=O)Cn1c(=NC(=O)c2ccc(OC)cc2)sc2cc(OC)ccc21	2.0	70.9*	2.6	-70.9
CC1(C)c2[nH]c3ccccc3c2C[C@@H]2C(=O)N(c3cc(F)ccc3F)C(=O)N21	0.1	77.2*	-0.5	-77.2
CCOc1ccccc1Nc1nc(-c2sc(NC(=O)c3cccc(Cl)c3)nc2C)cs1	0.7	103.8*	5.6	-103.8
CC1Sc2ccc(S(=O)(=O)CCC(=O)NC3CCCC(C)C3C)cc2NC1=O (stereo not drawn)	/	-14.9	-6.6	14.9
COC(=O)c1ccccc1NC(=O)CCCCCn1nnc2ccccc2c1=O	0.3	-33.5	-11.0	33.5
COc1ccc(NC(=O)c2sc3ncn(CC(=O)N4CCN(c5ccccn5)CC4)c(=O)c3c2C)c(OC)c1	0.8	35.6	11.4	-35.6
CCCc1cc(NC(=O)COC(=O)c2nccnc2N)n(-c2ccccc2)n1	1.8	-7.7	-10.0	7.7
O=C(O)CCC(=O)Nc1ccccc1Oc1ccccc1	-8.3	-22.1	3.6	22.1
CCn1ccnc1CN(C)C(=O)c1ccc(OC2CCN(CCc3ccccc3)CC2)cc1	-2.7	-5.2	-2.5	5.2
Oc1ccc(Cl)cc1C1=NNC(c2ccc(Cl)cc2)C1 (stereo not drawn)	-0.6	83.7*	-4.5	-83.7
CN(c1ccccc1)S(=O)(=O)c1cccc(C(=O)Nc2ccc(N3CCOCC3)cc2)c1	-4.7	86.1*	-6.9	-86.1
Cn1cccc1-c1cc(C(=O)N/N=C/c2cc(Br)ccc2O)[nH]n1	-1.2	105.3*	?	-105.4
CCOC(=O)c1ccc(NC(=O)c2cccc(S(=O)(=O)N3CCOCC3)c2)cc1	1.4	83.1*	9.9	-83.1
COc1ccccc1/C=C/C(=O)NCC(=O)N/N=C/c1cc(Br)ccc1OC	0.8	98.5*	1.2	-98.5
COc1ccc(/C(C)=N\Nc2nc(-c3ccc(Cl)cc3)cc(C(F)(F)F)n2)cc1OC	2.1	60.6	-13.6	-60.6
COc1ccc(NC(=O)c2cc3ccccc3o2)cc1OC	-0.8	33.0	-5.3	-33.0
CC1CC(C)CN(C(=O)COC(=O)COc2ccc(C#N)cc2)C1 (stereo not drawn)	-0.1	-6.2	9.6	6.2
Cc1ccc(C(=O)Nc2ccccc2N2CCCCC2)cc1[N+](=O)[O-]	-1.8	64.9	-2.6	-64.9
Cc1cc(C)cc(OCC(=O)OCC(=O)NCCC2=CCCCC2)c1	0.7	-19.5	-8.1	19.5
CCOc1ccccc1C(=O)Nc1cc(OC)ccc1OC	-4.2	78.8*	-0.7	-78.8
Brc1ccc(-c2ccc(/C=N/Nc3nc4ccccc4[nH]3)o2)cc1	2.6	39.2	38.9*	-39.2
O=C(CSCCO)Nc1cccc2ccccc12	4.0	3.5	-6.2	-3.5
CCCCCCC(=O)Nc1nc(C)c(-c2csc(Nc3ccccc3OC)n2)s1	2.3	79.6*	-13.4	-79.6
Nc1ccccc1Oc1c(F)c(F)c(Oc2ccccc2N)c(F)c1F	0.0	5.4	5.3	-5.4
COc1cc(Cl)c(C)cc1NC(=O)CSc1cc(Cl)ccc1Cl	-0.5	82.4*	-6.4	-82.4
SMILES	CDK5 inh	SR-BI HDL uptake	dFosB activator	SR-BI uptake up
CCOC(=O)c1c(NC(=O)C(=O)N/N=C/c2ccccc2O)sc2c1CCCCC2	-1.7	126.6*	-4.1	-126.6
CCOC(=O)[C@H]1[C@H]2COc3ccc(Br)cc3[C@@H]2N2C(=O)CN(CC3CCCO3)C(=O)[C@@]12C (stereo partly drawn)	4.0	2.5	1.2	-4.5
CC(C)(C)NC(=O)CC1C[C@H](C(=O)N2CCOCC2)[C@@]2(C)c3[nH]c4ccccc4c3CCN2C1=O (stereo partly drawn)	-2.9	77.4*	-3.6	-77.4
COc1cc(NC(=O)Cc2ccc(Cl)cc2)ccc1NC(=O)c1ccco1	-1.5	50.8	-2.3	-50.8
COc1ccc2oc(C(=O)OCC(=O)Nc3ccc(OC)c(S(N)(=O)=O)c3)c(C)c2c1	-1.5	33.6	-12.4	-33.6
CCc1nnc(NC(=O)c2nc(S(=O)(=O)Cc3ccc(C)cc3)ncc2Cl)s1	2.3	-64.3	4.0	64.3*
COc1ccccc1NC(=O)Nc1nc(CC(=O)N2CCN(c3ccc(F)cc3)CC2)cs1	0.2	76.0*	-2.9	-76.0
CCOc1c(Br)cc(/C=C2/SC(=O)N(CC(=O)N3CCCC3)C2=O)cc1OC	0.2	59.6	-4.1	-59.6
Cc1cc(C)cc(NC(=O)CSc2nc(=O)n(CCCN3CCOCC3)c3c2CCCC3)c1	0.7	8.3	-11.5	-8.3
CCc1noc(C)c1C(=O)Nc1nc(-c2ccc(Cl)cc2Cl)c(C)s1	-0.6	75.0*	-7.3	-75.0
COc1cc(-c2cc(C(=O)Nc3ccc(C)c(S(=O)(=O)N4CCOCC4)c3)c3ccccc3n2)cc(OC)c1OC	0.6	37.4	33.4*	-37.4
O=[N+]([O-])c1cccc(-c2csc(Nc3ccccc3)n2)c1	1.1	87.3*	-12.2	-87.3
CCCOc1ccc(CC(=O)NCCc2ccccc2)cc1OC	1.6	-9.4	-7.6	9.4
CCOC(=O)C1=C(COC(=O)c2ncc(Cl)c(Cl)c2Cl)NC(=O)NC1C (stereo not drawn)	0.4	-5.7	-13.1	5.7
COCCn1c(=NC(=O)c2nc3ccccc3s2)sc2cc(S(C)(=O)=O)ccc21	0.8	51.6	-7.6	-51.6
CCSc1nsc(NC(=O)Nc2ccc(F)cc2F)n1	0.8	-3.3	22.9*	3.3
Cc1cc(-n2c(SCC(=O)NCCC3=CCCCC3)nc3n[nH]c(C)c3c2=N)ccc1Cl	-0.1	15.2	0.3	-15.2
COc1ccc(S(=O)(=O)N2CCN(Cc3ccco3)CC2)cc1	0.4	-23.1	-4.7	23.1
CC(=O)[C@H]1CC[C@H]2[C@@H]3CCC4=CC(=O)CC[C@]4(C)[C@H]3[C@H](O)C[C@]12C	-0.1	6.7	-1.7	15.6
CCSc1nc(N2CCCCC2)c2c(c1C#N)CCCC2	0.8	76.4*	-0.8	-76.4
COc1ccc2sc(-c3ccc(SC)cc3)c(C#CCO)c2c1	-0.4	64.8	-19.5	-64.8
Cc1ccc(NC(=O)c2ncn(CCCN(CCCn3cnc(C(=O)Nc4ccc(C)c(C)c4)n3)Cc3ccc4[nH]ccc4c3)n2)cc1C	-0.2	18.5	77.0*	-18.5
Cc1ccc(CNC(=O)C2CCN(S(=O)(=O)c3cccc4nonc34)CC2)cc1	-0.8	-5.4	20.9*	5.4
C[C@]12CCC(O)CC1=CCC1C2CC[C@]2(C)/C(=N\NC(N)=S)CCC12 (stereo partly drawn)	-1.3	90.4*	3.9	-90.4
Cc1ccc2sc(NC(=O)c3cccc(N4C(=O)CCC4=O)c3)nc2c1C	-3.4	94.4*	-5.5	-94.4
COc1cc2ccccc2cc1C(=O)NC1CCCC1	0.9	33.8	1.2	-33.8
O=C(Nc1cccc(O)c1)c1cccc(C(=O)Nc2cccc(O)c2)c1	-0.1	64.6	-5.9	-64.6
Cc1ccc(S(=O)(=O)N2CCN(C(=O)COC(=O)c3cc([N+](=O)[O-])ccc3NCCO)CC2)c(C)c1	-6.2	79.3*	-9.2	-79.3
